This is a sample that favours compounds with a hit; in the whole collection about 2.6% have one here.
SENP6 block = inhibitors of human SENP6 protease; Q9GZR1; Recombinant SENP6 catalytic domain, aminoluciferin luminescence; inhibition, % at 10 µM; hit rate 1.8% among 330,000; AID 2599;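 active means inhibition above about 50% at the single tested dose, limit read from the data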
Platelet DG rel = modulates dense granule release in human platelets; hit rate 0.22% among 300,000; human platelet-rich plasma, SFLLRN dense granule ATP release, luminescence; AID 1663; inhibition, %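 (compounds screened at 7.5 µM in platelet-rich plasma)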;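 active means mean replicate score, as percent of positive control, at or above 50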
SENP7 inh = inhibitors of human SENP7 protease | recombinant SENP7, Z-RLRGG-aminoluciferin luminescence, 40 min | inhibition, % at 5 µM | hit rate 1.5% among 330,000 | Q9BQF6;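 active means inhibition above about 50% at the single test dose, limit read from the data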
Target sequence (Q9BQF6 706-1050 limits assumed): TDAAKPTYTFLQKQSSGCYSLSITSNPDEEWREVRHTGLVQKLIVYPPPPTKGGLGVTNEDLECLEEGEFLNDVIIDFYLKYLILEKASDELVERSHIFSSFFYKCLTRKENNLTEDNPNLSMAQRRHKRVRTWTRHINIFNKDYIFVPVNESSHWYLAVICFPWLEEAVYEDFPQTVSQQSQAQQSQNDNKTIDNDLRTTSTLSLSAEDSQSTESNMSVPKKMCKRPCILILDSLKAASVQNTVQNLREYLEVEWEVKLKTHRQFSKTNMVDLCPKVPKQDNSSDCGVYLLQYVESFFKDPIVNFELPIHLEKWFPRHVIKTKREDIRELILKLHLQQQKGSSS
SENP1 FRET inh = inhibitors of human SENP1 SUMO protease catalytic domain. Q9P0U3. recombinant SENP1 catalytic domain, CyPet-SUMO1-YPet FRET cleavage. inhibition, % at 10 µM. hit rate 0.21% among 360,000. AID 624204;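 active means inhibition at least 30% at 10 µM, raw YFP signal under a set limit, fluorescence ratio 0.5 to 1.5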
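Test system: human SENP1 catalytic domain; medium: Tris pH 8 buffer plus EDTA, NaCl, BME, BSA, NP40, catalase; incubation: 50 min reaction at room temperature; technique: FRET, CFP and YFP emission; controls: no-enzyme low control and enzyme-plus-DMSO high control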
SENP8 block-1 = SENP8 (human) protease inhibition | Q96LD8 | recombinant SENP8, Nedd8 substrate fluorescence | inhibition, % at 20 µM | hit rate 0.64% among 360,000; in the data active means inhibition mostly above about 40%, no sharp cut-off; inactive means mostly below about 27%
SENP8 block-2 = SENP8 protease inhibition; Q96LD8; purified SENP8, Z-RLRGG-aminoluciferin cleavage, luminescence; inhibition, % at 10 µM; hit rate 1.2% among 330,000; in the data active means inhibition above about 50%
SENP8 confirm = human SENP8 inhibition, confirmed; AID 488912; Recombinant SENP8, Z-RLRGG-aminoluciferin luminescence, 60 min; shares compounds with SENP7 inh; inhibition, % at 12.5 µM; hit rate 40% among 6,200;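 active means mean inhibition across replicates above about 50%, limit read from the data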
SENP6 conf = confirmation of human SENP6 protease inhibitors; shares compounds with SENP7 inh; recombinant SENP6, Z-RLRGG-aminoluciferin luminescence; inhibition, % at 12.5 µM; hit rate 58% among 6,200
SENP7 conf = confirmation of human SENP7 protease inhibitors; shares compounds with SENP7 inh; recombinant SENP7, Z-RLRGG-aminoluciferin luminescence, 40 min; inhibition, % at 12.5 µM; hit rate 69% among 6,200
Casp3 SENP sel = inhibits human caspase-3 in SENP selectivity test | shares compounds with SENP7 inh | purified caspase-3, Z-DEVD-aminoluciferin luminescence, 60 min | inhibition, % at 12.5 µM | hit rate 60% among 6,200;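 active means mean inhibition above about 50%, limit read from the data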
Target sequence (P42574 28-227 limits assumed): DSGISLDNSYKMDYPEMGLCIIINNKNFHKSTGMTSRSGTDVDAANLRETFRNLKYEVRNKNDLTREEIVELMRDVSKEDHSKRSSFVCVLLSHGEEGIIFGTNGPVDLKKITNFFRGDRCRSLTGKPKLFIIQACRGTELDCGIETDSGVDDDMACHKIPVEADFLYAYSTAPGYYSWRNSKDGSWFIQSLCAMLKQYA
Luc interf = counter-screen for SENP inhibitors: luminescence interference; shares compounds with SENP7 inh; Pre-incubated SENP8/Z-RLRGG-aminoluciferin, luciferase luminescence interference; inhibition, % at 12.5 µM; hit rate 39% among 6,200;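 active means mean inhibition above about 50% when retested at one dose, limit read from the data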
Of the large screens only hits and unclear results are named; the others gave an inactive call (follow-up assays come after a bar, where shown).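 How the source made its calls, unless noted: active means mean inhibition above about 50% in the one-dose retest (limit read from the data); inactive means the rest.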

Cc1ccc(C(=O)N/N=C\c2ccc([N+](=O)[O-])s2)cn1	none
NS(=O)(=O)c1ccc(NC(=S)Nc2ccc(S(=O)(=O)Nc3nccs3)cc2)cc1	none (no result: SENP6 block, Platelet DG rel, SENP7 inh, SENP8 block-2)
O=C(N/N=C/c1ccc(O)c([N+](=O)[O-])c1)c1ccncc1	SENP6 block 57.3 | SENP8 confirm inactive | SENP6 conf inactive | SENP7 conf 66.4 | Casp3 SENP sel 78.6 | Luc interf inactive
CC(NC(=O)COC(=O)c1cccnc1Cl)C12CC3CC(CC(C3)C1)C2 (stereo not given)	none (no result: Platelet DG rel)
O=c1c2c([nH]c3ccccc13)CCCCC2	SENP6 block 82.4 | SENP8 confirm inactive | SENP6 conf inactive | SENP7 conf inactive | Casp3 SENP sel inactive | Luc interf inactive
Cc1ccc(NC(=O)c2ccc(OC(=O)c3cc4ccccc4o3)cc2)cc1	none
Cc1ccc(/C(N)=N/OC(=O)CCC2CCCCC2)cc1	none
O=C(O)c1cccc(COc2ccc3c(c2)CCC3)c1	SENP6 block 97, SENP7 inh 99, SENP8 block-2 97 | SENP8 confirm inactive | SENP6 conf 101 | SENP7 conf 104 | Casp3 SENP sel 99 | Luc interf 100
COc1ccc(-c2csc(NC(=O)c3ccccc3F)c2C(=O)O)cc1	SENP6 block 67.7, SENP8 block-2 60.4 | SENP8 confirm inactive | SENP6 conf 73.1 | SENP7 conf 89.6 | Casp3 SENP sel 74.8 | Luc interf 75.5
COc1ccc(C)cc1Nc1n[n+](-c2ccccc2)c(-c2ccc(SC)cc2)s1	SENP6 block 69, SENP8 block-2 60 | SENP8 confirm inactive | SENP6 conf 66 | SENP7 conf 89 | Casp3 SENP sel 78 | Luc interf 70
COc1ccc(-c2cc(-c3ccc(OC)c(OC)c3)n[nH]2)c(O)c1	SENP6 block 94, SENP7 inh 96, SENP8 block-2 93 | SENP8 confirm 97 | SENP6 conf 98 | SENP7 conf 102 | Casp3 SENP sel 86 | Luc interf 95
CSc1ccc(-c2sc(Nc3ccccc3)n[n+]2-c2ccccc2)cc1	none
O=C(Nc1ccc2c(c1)CCC2)c1cccc(F)c1	SENP6 block 87.5, SENP7 inh 92.0, SENP8 block-2 76.5 | SENP8 confirm 91.0 | SENP6 conf 91.2 | SENP7 conf 99.6 | Casp3 SENP sel 87.9 | Luc interf 89.8
CN1CC=C2C(C#N)=C(N)C(C#N)(C#N)[C@H](c3ccoc3)[C@H]2C1	SENP6 block 76 | SENP8 confirm inactive | SENP6 conf inactive | SENP7 conf inactive | Casp3 SENP sel inactive | Luc interf inactive
O=[N+]([O-])c1cccc(/C=N\N=C2c3ccccc3-c3ccccc32)c1O	none
CC1CCN(c2ccc(C(=O)Nc3ccc4c(c3)OCO4)cc2[N+](=O)[O-])CC1	none
CCOC(=O)CNC(=O)c1cccnc1Oc1ccc(Cl)cc1	none
COc1cccc(C(=O)O/N=C(\N)c2ccc(C)cc2)c1	SENP6 block 73, SENP7 inh 83, SENP8 block-2 57 | SENP8 confirm 74 | SENP6 conf 76 | SENP7 conf 93 | Casp3 SENP sel 79 | Luc interf 58
CC(=O)NCc1ccc(-c2csc(-c3cccs3)n2)cc1	SENP6 block 62 | SENP8 confirm inactive | SENP6 conf inactive | SENP7 conf 73 | Casp3 SENP sel inactive | Luc interf 57
COc1ccc(C(=O)Nc2ccccc2C(=O)N/N=C/c2cccc3ccccc23)cc1	SENP6 block 60, Platelet DG rel 92, SENP7 inh 63 | SENP8 confirm inactive | SENP6 conf inactive | SENP7 conf inactive | Casp3 SENP sel inactive | Luc interf inactive
CCc1nnc(NC(=O)CCC(=O)NC2CC2)s1	none
CC(=O)Nc1ccc(Nc2cc(N3CCOCC3)c3nonc3c2[N+](=O)[O-])cc1	none
O=C(CNc1cccc2ccccc12)N/N=C/c1ccc([N+](=O)[O-])cc1	SENP6 block 74 | SENP8 confirm inactive | SENP6 conf inactive | SENP7 conf inactive | Casp3 SENP sel inactive | Luc interf inactive
COc1cccc(Nc2nc(-c3ccc(O)cc3)cs2)c1	none
COc1cccc(-c2ccc(SCc3ccccn3)nn2)c1	SENP7 inh 80, SENP8 block-2 59 | SENP8 confirm 75 | SENP6 conf 67 | SENP7 conf 92 | Casp3 SENP sel 86 | Luc interf 78
O=C(COc1ccc(C(F)(F)F)cc1[N+](=O)[O-])Nc1cccc(C(F)(F)F)c1	none
COc1ccc(-c2cc(-c3ccccc3O)[nH]n2)cc1OC	SENP6 block 80, SENP7 inh 88, SENP8 block-2 78 | SENP8 confirm 93 | SENP6 conf 92 | SENP7 conf 101 | Casp3 SENP sel 69 | Luc interf 93
CCN(CC)CCN(C)C(c1cc2ccccc2o1)c1nnnn1C(C)(C)C (stereo not given)	none (no result: SENP6 block, Platelet DG rel, SENP7 inh, SENP8 block-2)
O=C(O)c1ccc(NC2=C/C(=N/S(=O)(=O)c3ccccc3)c3ccccc3C2=O)cc1	SENP6 block 92.8, SENP7 inh 59.7, SENP8 block-1 60.8, SENP8 block-2 87.3 (no result: Platelet DG rel) | SENP8 confirm 95.2 | SENP6 conf 98.0 | SENP7 conf 92.5 | Casp3 SENP sel inactive | Luc interf inactive
CCOC(=O)c1c(N)sc(C(=O)Nc2ccccc2)c1C	SENP6 block 84.3, SENP7 inh 85.0, SENP8 block-2 73.1 | SENP8 confirm inactive | SENP6 conf 80.7 | SENP7 conf 97.4 | Casp3 SENP sel 83.9 | Luc interf 83.3
O=C1CC(c2ccc3c(c2)OCCO3)Oc2ccccc21 (stereo not given)	none
COc1cccc(C(=O)Nc2nc3ccccc3[nH]2)c1	SENP6 block 93.6, SENP7 inh 95.1, SENP8 block-2 89.8 | SENP8 confirm inactive | SENP6 conf 92.7 | SENP7 conf 101.6 | Casp3 SENP sel 95.8 | Luc interf inactive
Clc1ccc(-c2nnc(-c3ccccc3Cl)o2)cc1	SENP6 block 83, SENP7 inh 87, SENP8 block-2 50 | SENP8 confirm inactive | SENP6 conf inactive | SENP7 conf 52 | Casp3 SENP sel inactive | Luc interf inactive

Compound activity: PubChem, several laboratories
